The list is not random: actives were taken first. Their share in the collection is about 3.5%.
MrgX1 antag: human MrgX1 receptor antagonism, primary screen; actives 1.3% (n = 310,000); AID 588676; MRGX1-HEK293 calcium flux, Fluo-4, BAM8-22 antagonism; hits give low values; B-score at 10 µM;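 active = calcium-response B-score plate-corrected more than 3 library SD below zero, starting fluorescence within 5 deviations, no agonist response on first addition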;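 note: peak minus trough fluorescence over baseline after final BAM8-22 challenge near maximal dose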
Target sequence (Q96LB2 whole entry, looked up): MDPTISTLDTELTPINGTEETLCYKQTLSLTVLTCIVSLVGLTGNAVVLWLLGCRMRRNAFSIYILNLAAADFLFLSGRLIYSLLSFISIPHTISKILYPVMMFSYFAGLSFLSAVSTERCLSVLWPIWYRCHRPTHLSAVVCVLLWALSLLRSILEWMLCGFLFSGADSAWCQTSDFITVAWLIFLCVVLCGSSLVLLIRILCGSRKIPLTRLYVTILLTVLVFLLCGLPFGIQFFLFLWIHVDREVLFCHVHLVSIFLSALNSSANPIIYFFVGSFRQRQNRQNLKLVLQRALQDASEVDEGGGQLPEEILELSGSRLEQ
RGS4 pot: potentiators or activators of RGS4. HEK293 M3R/inducible RGS4, carbachol calcium flux Fluo4; hits give low values. B-score at 10 µM. actives 0.92% (n = 310,000). AID 463111;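 active = B-score of the integrated calcium signal more than 4 SD below the library mean, with starting fluorescence not abnormally high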;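 note: negative B-score means reduced calcium response which marks RGS4 activation or potentiation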
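Also added: carbachol at ECmax as muscarinic agonist stimulus; Assay system: HEK293 cells with stable M3R and inducible RGS4; Timing: overnight RGS4 induction, 30 min dye load 37 °C, 20 min compound RT; Measured by: Fluo4-AM (2 µM) calcium-flux fluorescence, kinetic read.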
RGS4 inh: human RGS4 inhibition; HEK293 M3R/RGS4 inducible, Fluo-4 calcium flux; hits give high values; triggered by carbachol at its EC20; actives 0.45% (n = 310,000); AID 463165; B-score at 10 µM;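 active = B-score, a plate-corrected calcium signal, over three deviations above library mean, with baseline fluorescence within five deviations of library mean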;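 note: RGS4 expression induced by doxycycline in cells with stable M3 receptor; B-score is computed from the integrated fluorescence ratio over baseline after carbachol; higher B-score means a larger calcium signal and so more RGS4 inhibition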
Target sequence (P49798 whole entry, looked up): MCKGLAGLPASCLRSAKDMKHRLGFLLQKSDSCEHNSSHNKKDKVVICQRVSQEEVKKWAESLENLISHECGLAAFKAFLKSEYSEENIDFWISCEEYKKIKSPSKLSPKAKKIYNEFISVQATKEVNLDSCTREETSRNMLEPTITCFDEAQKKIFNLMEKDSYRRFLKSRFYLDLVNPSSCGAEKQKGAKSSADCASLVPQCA
MrgX1 PAM: allosterically activates human MrgX1 receptor signaling | MrgX1-HEK293, Fluo-4 calcium flux, FDSS; hits give high values | B-score at 10 µM | actives 0.63% (n = 310,000) | AID 588675;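 active = plate-corrected calcium response at least 3 library SD above typical, normal starting fluorescence, not activating the receptor alone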;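 note: compound read alongside a low EC10 to EC30 dose of BAM8-22 agonist; peak minus trough fluorescence over baseline measured at the second addition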
MrgX1 agonist: activates human MrgX1 receptor signaling; Q96LB2; MrgX1-HEK293 cells, Fluo-4 calcium fluorescence, agonist mode; hits give high values; B-score at 10 µM; actives 0.44% (n = 310,000); AID 588627;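 active = calcium response B-score plate-corrected fluorescence ratio at least 3 library SD, with starting fluorescence B-score inside 5 SD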
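Test system: HEK293 cells stably expressing human MrgX1 receptor; Input: fifteen thousand cells per well; Dosing: compound delivered in addition one of three; Schedule: overnight seeding, then 1 h dark dye loading; Technique: Fluo-4 NW calcium fluorescence; Measure: B-scored fluorescence response ratio; Controls: positive and negative controls per plate.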
RGS4 act valid: RGS4 activation, validation assay; shares compounds with RGS4 pot; HEK293 M3R/RGS4 inducible, carbachol calcium flux Fluo4; inhibition, % at 10 µM; actives 89% (n = 1,100);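 active = inhibition above 3 SD of the buffer control wells, cut at about 41% in these data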;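 note: signal is the integrated peak-minus-minimum Fluo4 fluorescence over baseline ratio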
M3R Ca counter: counter-screen for RGS4 activators: effect in non-induced cells; shares compounds with RGS4 pot; HEK293 M3R non-induced RGS4, Fluo4 calcium flux; after carbachol challenge at its EC90; inhibition, % at 10 µM; actives 82% (n = 1,100); AID 602283;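 active = inhibition exceeding 3 SD of buffer-only control wells, cut at about 26% in these data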;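 note: percent drop in integrated peak-minus-baseline over baseline Fluo4 ratio after carbachol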
Numbers without * were called inactive; i = inactive; nt = no result given.

SMILES	MrgX1 antag	RGS4 pot	RGS4 inh	MrgX1 PAM	MrgX1 agonist	RGS4 act valid	M3R Ca counter
O=C(COc1ccccc1)Nc1nnc(-c2ccc(F)cc2)o1	i	i	i	i	i	nt	nt
CC[N+](C)(C)CC/C=C1/c2ccccc2Sc2ccc(Cl)cc21	i	-12*	i	i	i	93.5*	93.3*
Cc1cc(NC(=O)CSc2cn(CCNC(=O)c3ccc(F)cc3)c3ccccc23)no1	i	-7.66*	i	i	i	69.0*	33.3*
CCOc1ccc(CSC2=NCCN2)cc1[N+](=O)[O-]	i	i	i	i	i	nt	nt
CSc1cccc(-n2ccc(=O)c(C)c2C)c1	i	i	i	i	i	nt	nt
CC(O)CN(C)CC/C=C1/c2ccccc2CSc2ccccc21 (stereo not drawn)	i	-7.86*	i	i	i	73.0*	83.8*
CC(C)Cn1c2c(c(O)c(C(=O)Nc3nccs3)c1=O)CCCC2	i	-7.69*	i	i	i	74.5*	40.8*
NC(=O)C1CCN(c2ncc(C(F)(F)F)cc2Cl)CC1	i	i	i	i	i	nt	nt
CNC(=S)N1CCC(NC(=O)C(Cc2ccccc2)NC(C)=O)CC1 (stereo not drawn)	i	i	i	i	i	nt	nt
COc1ccccc1N1CCN(C(=O)CSc2nc3ccccc3nc2N2CCC(C)CC2)CC1	i	-7.66*	i	i	i	43.5*	0.0
COc1ccc(C(=O)C2CCCN(C/C=C/c3ccccc3OC)C2)c(OC)c1 (stereo not drawn)	i	-9.26*	i	i	i	87.5*	83.8*
COc1ccc(N2C(=O)CC(N(CCc3ccccc3)C(=O)c3ccccc3)C2=O)cc1 (stereo not drawn)	i	-10.5*	i	i	i	0.0	0.0
CN(C)CCC#CC(O)(c1ccccc1)c1ccccc1	i	-9.9*	i	i	i	87.5*	46.8*
Cc1cc(NC(=O)c2cnn3c(C(F)(F)F)cc(-c4ccccc4)nc23)no1	i	-10.2*	i	i	i	93.5*	74.3*
CC(C)CC(NC(=O)c1ccc(Cl)cc1)C(=O)OCC(=O)c1ccc2c(c1)NC(=O)CO2 (stereo not drawn)	i	-11.5*	i	i	i	90.0*	80.3*
O=C(CC1CCS(=O)(=O)C1)NC1CCCCC1 (stereo not drawn)	i	-9.32*	i	i	i	0.0	0.0
c1ccc(Cn2c(CN3CCCC3)nc3ccccc32)cc1	i	-8.53*	i	i	i	0.0	83.8*
CCc1nc(SCC(=O)NC2CCCC2)c2oc3ccccc3c2n1	i	i	i	i	i	nt	nt
S=c1[nH]nc(C2CCCCC2)o1	i	i	i	i	i	nt	nt
Cn1c(SCCOc2ccccc2F)nc2ccccc2c1=O	i	-7.81*	i	i	i	92.0*	80.8*
CC(=O)Oc1ccc(/C=C2/SC(=S)N(Cc3ccccc3)C2=O)cc1	i	i	i	i	i	nt	nt
CC(C)N1CCc2c(sc(NC(=S)NC(=O)c3ccccc3)c2C#N)C1	i	i	i	i	i	nt	nt
NCCC(=O)N1c2ccccc2Sc2ccccc21	i	i	i	i	i	nt	nt
CCOC(=O)c1c(C(C)(C)C)oc2ccc(OCC#N)cc12	i	-8.79*	i	i	i	92.5*	91.8*
COc1ccc(CN2CCc3ccc(NC(=O)CCc4ccccc4OC)cc3C2)c(O)c1	i	-9.28*	i	i	i	90.5*	71.3*
SMILES	MrgX1 antag	RGS4 pot	RGS4 inh	MrgX1 PAM	MrgX1 agonist	RGS4 act valid	M3R Ca counter
O=S(=O)(C(=CNc1ccccc1)S(=O)(=O)c1ccccc1)c1ccccc1	i	i	i	i	i	nt	nt
CCOC(=O)CN(C)C(=O)CCc1nnc(-c2ccc(-c3ccccc3)cc2)o1	i	i	i	i	i	nt	nt
CC(C)[C@H](NC(=O)c1ccco1)C(=O)OCC(=O)c1ccc2c(c1)NC(=O)CO2	i	i	i	i	i	nt	nt
COc1ccc(C2NC(=S)NC(C)=C2C(=O)c2ccccc2)cc1OC (stereo not drawn)	i	i	i	i	i	nt	nt
O=C(Cc1cccs1)N(CC1CCCO1)C1(C(=O)NC2CCCC2)CCCCC1 (stereo not drawn)	i	i	i	i	i	nt	nt
COc1ccc(CCN(Cc2cc3cccc(C)c3n3nnnc23)C(=O)c2ccncc2)cc1OC	i	i	i	i	i	nt	nt
CC(=O)Nc1ccc(CN2CCN(C3CCCC3)C(CCO)C2)cc1 (stereo not drawn)	i	-8.01*	i	i	i	88.0*	51.8*
CC(C)CC(=O)NC1(C(F)(F)F)C(=O)Nc2c1c(=O)[nH]c(=O)n2Cc1ccco1 (stereo not drawn)	i	i	i	i	i	nt	nt
Cc1ccc(Oc2ccc(S(=O)(=O)N3CCOCC3)cc2C(N)=O)c(-n2nc3ccccc3n2)c1	i	i	i	i	i	nt	nt
COc1ccc(C(=O)Nc2ccnn2C2CCN(Cc3cnn(C)c3)CC2)cc1	i	i	i	i	i	nt	nt
CCN(CC)CCn1c(=N)n(CC(=O)c2ccc(Br)s2)c2ccccc21	i	-7.76*	i	i	i	58.5*	83.8*
Cc1ccccc1C(=O)NC1CCN(Cc2nnnn2C2CCCC2)CC1	i	i	i	i	i	nt	nt
c1ccc2c(-c3nc(C4CCCCC4)no3)cc(-c3ccncc3)nc2c1	i	-9.43*	i	i	i	93.0*	84.8*
CCOC(=O)c1sc(NC(=O)CSc2nnc(-c3ccco3)n2CC)c(C(=O)OCC)c1C	i	-18.3*	i	i	i	92.0*	91.3*
COC(=O)c1cc2occc2n1Cc1nc(-c2cccc(Cl)c2)oc1C	i	-8.88*	i	i	i	94.0*	82.8*
Cc1c(C(=O)N2CCC3(CC2)CC(=O)c2ccccc2O3)cccc1[N+](=O)[O-]	i	i	i	i	i	nt	nt
CCN(CC)CCCn1c2c(c(SCC(=O)Nc3ccc4c(c3)OCCO4)nc1=O)CCC2	i	i	i	i	i	nt	nt
COc1ccc(NC(=O)CCNS(=O)(=O)c2cccc3nonc23)c(OC)c1	i	i	i	i	i	nt	nt

Screening results from PubChem BioAssay.
